PGC1a acetyl inh = lowers PGC1a acetylation signal in U2OS cells; AID 651687; hit rate 0.17% among 350,000; inhibition, % at 15.6 µM; AlphaScreen anti-acetyl-lysine; with virally co-expressed GCN5 acetyltransferase;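 active = every replicate shows inhibition of at least 40%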
Wnt bcat act = activates Wnt/beta-catenin signaling in a reporter cell assay. activator, plate reader. AID 743398. activation, % at 9.35 µM. hit rate 1.2% among 300,000; in the data active = activation above about 30%, passing the limit was not always enough
Cneo AK release = Cryptococcus neoformans lysis via adenylate kinase release | C. neoformans lysis, adenylate kinase release luminescence, 4 h; normalised: neutral wells 0, clomiphene wells 100 | lysis activity, % at 15 µM | hit rate 0.2% among 360,000 | AID 651654;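 active = mean lysis activity across replicates of at least 80%, whatever share of replicates individually reach that level; inactive = mean lysis activity below 80%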
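Schedule: static 4 h at 37 °C with compound, 1 h detection; system: C. neoformans cells; benchmarks: Clomiphene as positive control; buffer or medium: fresh YPD medium; measure: luminescence rise reflecting yeast cell lysis; measured by: luminescent adenylate kinase detection reagent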
MITF act = activators of MITF-driven TRPM1 promoter activity in SK-MEL-5 cells | SK-MEL-5 TRPM1-promoter luciferase, 24 h; % of positive control, neutral wells = 0 | activation, % at 12.5 µM | hit rate 0.75% among 300,000 | AID 588334;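 active = mean activation of at least 80% with every replicate also reaching 80%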
Large screens that a line does not name were inactive; ! = repeats disagree. Shown are actives, neighbours in structure and some others; about 1.5% of the full set was active somewhere.

COc1ccc(N(C(=O)Cc2cccs2)C(C(=O)NC2CCCC2)c2ccncc2)cc1OC (configuration not stated)	none
Cc1cc(C(=O)Nc2ccc3[nH]ccc3c2)no1	Wnt bcat act 58.8 (no result: PGC1a acetyl inh)
Clc1ccc(-c2nc3n(n2)Cc2ccccc2-3)cc1	Wnt bcat act 52.7 (no result: Cneo AK release, MITF act)
CC(C)NC(=O)N[C@@H]1CC[C@H](CCNC(=O)C2CC2)O[C@@H]1CO	none (no result: Wnt bcat act, MITF act)
C[C@@H]1CCCCO[C@@H](CN(C)C(=O)Cc2ccccc2)[C@@H](C)CN([C@@H](C)CO)C(=O)c2cc(NS(=O)(=O)c3ccc(F)cc3)ccc2O1	none (no result: Wnt bcat act, MITF act)
CN(C)c1ccc(NC(=O)c2sc(SCC(=O)Nc3nccs3)nc2N)cc1	Wnt bcat act 47
N#C/C(=C/c1ccc(N2CCCCC2)o1)c1cccc(F)c1	none
COc1ccc2nc(SCC(=O)c3ccco3)[nH]c2c1	Wnt bcat act 33.1, MITF act 95.1
CO[C@H]1CN(C)C(=O)c2cc(NC(=O)C3CC3)ccc2OC[C@@H](C)N(Cc2cncnc2)C[C@H]1C	Cneo AK release 84 (no result: Wnt bcat act, MITF act)
C#CCN(C[C@@H]1[C@@H](OC(=O)NCc2ccco2)[C@@H](OC(=O)NCc2ccco2)Cn2c(=O)ccc(=O)n21)S(=O)(=O)c1ccc(C)cc1	none (no result: MITF act)
C[C@H](CO)N1C[C@H](C)[C@@H](CN(C)CC2CCOCC2)Oc2ncc(Br)cc2C1=O	PGC1a acetyl inh 88.9! (no result: MITF act)
Cc1nc(N=Nc2ccc(O)cc2)n[nH]1	Wnt bcat act 44 (no result: Cneo AK release)
CC=Cc1ccc2n(c1=O)C[C@@H]1[C@@H](CO)[C@H](C(=O)NCCC)[C@H]2N1CC1CCCC1 (mixture of isomers)	none (no result: PGC1a acetyl inh, Wnt bcat act, MITF act)
C[C@H](CO)N1C[C@H](C)[C@@H](CN(C)C(=O)C2CCOCC2)Oc2ncc(C#CCc3ccccc3)cc2C1=O	Cneo AK release 86.4 (no result: Wnt bcat act, MITF act)
CCCc1nc2ccc(NC(C)=O)cc2c(=O)n1Cc1ccc(Cl)cc1	MITF act 82.0 (no result: Cneo AK release)
CCOC(=O)c1sc2nc3c(cc2c1N)COC(C)(CC)C3 (configuration not stated)	Wnt bcat act 58 (no result: MITF act)
CC(C)(C)OC(=O)C[C@H]1C/C=C\C[C@@H](CC(=O)N[C@@H](CO)Cc2ccccc2)C(=O)N2CCC[C@H]2COC1=O	none
O=C(O)C(=O)/C(=C\c1cccc(Cl)c1)c1ccc2ccccc2n1	Wnt bcat act 40
O=C(CC(SCCO)c1ccc2c(c1)OCO2)c1cccs1 (configuration not stated)	Wnt bcat act 42, MITF act 88
CN(C)c1ccc(C#Cc2ccc3cc(CCCO)oc(=O)c3c2)cc1	Wnt bcat act inconclusive, MITF act 93
COc1ccc(C(C#N)N2CCC(c3ccccc3)=N2)cc1OC (configuration not stated)	none (no result: Cneo AK release)
CC(C)NC(=O)N(C)C[C@H]1Oc2ccc(NC(=O)Nc3ccc(F)cc3)cc2CC(=O)N([C@@H](C)CO)C[C@@H]1C	none (no result: Wnt bcat act, MITF act)
CC(=O)N1N=C(c2ccc(Cl)cc2)OC1c1ccc(C(C)C)cc1 (configuration not stated)	none (no result: PGC1a acetyl inh)
Cc1ccccc1-n1nnnc1SCC(N)=O	none
Nc1[nH]c(N=NC(=O)c2ccccc2O)c2ccccc12	Wnt bcat act 71
Cc1ccc(/C=C(\C#N)C(=O)Nc2ccccn2)o1	MITF act 103
COCC(=O)Nc1ccc2c(c1)C(=O)N(C)C[C@H](OC)[C@H](C)CN(C(=O)CC1CC1)[C@H](C)CO2	none (no result: Wnt bcat act, MITF act)
COc1ccc(C2=NN(C(C#N)c3ccc(OC)c(OC)c3)C(c3ccccc3)C2)cc1 (configuration not stated)	Wnt bcat act 61
Cc1ccc(-c2nc(N=Nc3ccc(O)cc3)n[nH]2)cc1	none (no result: PGC1a acetyl inh, Wnt bcat act, Cneo AK release)
C[C@@H]1CN([C@H](C)CO)C(=O)c2cc(NC(=O)c3ccncc3)ccc2O[C@@H](C)CCCCO[C@H]1CN(C)S(=O)(=O)c1cccs1	none (no result: Wnt bcat act, MITF act)
C[C@H]1CN([C@@H](C)CO)C(=O)c2cc(C#Cc3ccccn3)cnc2O[C@H]1CN(C)Cc1ccncc1	Cneo AK release 94.0 (no result: Wnt bcat act, MITF act)
CCCNC(=O)N(C)C[C@@H]1Oc2ncc(C#CC3CCCCC3)cc2C(=O)N([C@H](C)CO)C[C@@H]1C	Cneo AK release 106 (no result: Wnt bcat act, MITF act)
CC1CCCC=CC2CC(OC(=O)CN(C)C)CC2C(O)C=CC(=O)O1 (configuration not stated)	PGC1a acetyl inh 67 (no result: Cneo AK release, MITF act)
Cc1ccc(C(=O)Nc2ccnc(-c3cccnc3)n2)cc1	none (no result: Cneo AK release)
O=C1NC(=O)C(=Cc2ccc(Cl)cc2Cl)S1	Wnt bcat act 39.3
O=C(NCc1ccccc1)c1ccc([N+](=O)[O-])cc1	none (no result: PGC1a acetyl inh, Cneo AK release, MITF act)
C(=N\Nc1nncc2ccccc12)/c1ccccc1	Wnt bcat act 38 (no result: Cneo AK release)
CN(C)c1ncccc1-c1nc2ccccc2s1	none (no result: PGC1a acetyl inh, Cneo AK release)
Cc1cccc(NC(=O)c2cc(-c3cc(C)c(C)cc3O)n[nH]2)c1	Wnt bcat act inconclusive
C/C(=N/NC(=O)c1ccc(Br)o1)c1cccs1	none (no result: PGC1a acetyl inh)
C[C@H](CO)N1C[C@H](C)[C@H](CN(C)S(=O)(=O)c2cccs2)OCc2ccccc2-c2c(n(C)c3ccccc23)C1=O	none (no result: Wnt bcat act, MITF act)

From PubChem
